# Source: PubChem
# The full list was thinned out, with hits kept by preference.
# IDH1 mut inh = IDH1 R132H (human) inhibition. inhibition, % at 10 µM. AID 624101. O75874. IDH1 R132H reductase, diaphorase/resazurin fluorescence, 60 min. actives 0.18% (n = 70,000); in the data active = inhibition above about 34%; inconclusive = no clear call, values can overlap the other calls; inactive = below about 11%;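 note: 0% = DMSO and 100% = no enzyme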
# Target sequence (O75874 whole entry R132H): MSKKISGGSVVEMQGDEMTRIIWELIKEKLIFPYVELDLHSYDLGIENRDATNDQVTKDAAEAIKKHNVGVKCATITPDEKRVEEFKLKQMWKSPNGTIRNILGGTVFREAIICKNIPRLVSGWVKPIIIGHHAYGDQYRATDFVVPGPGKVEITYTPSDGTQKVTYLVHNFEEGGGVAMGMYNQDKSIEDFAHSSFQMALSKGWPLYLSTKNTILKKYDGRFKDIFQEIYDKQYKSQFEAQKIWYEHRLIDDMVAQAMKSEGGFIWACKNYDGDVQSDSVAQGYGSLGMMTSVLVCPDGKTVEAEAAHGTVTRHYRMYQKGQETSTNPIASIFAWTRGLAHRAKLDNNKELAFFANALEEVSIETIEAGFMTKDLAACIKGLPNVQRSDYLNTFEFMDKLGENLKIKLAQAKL
# T cruzi growth-1 = blocks T. cruzi growth in NIH3T3 culture. actives 5.9% (n = 77,000). T. cruzi beta-gal in NIH3T3, GalScreen luminescence, 90 h. AID 624255. inhibition, % at 8.34 µM;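 active = mean inhibition above about 93%, with at least 55% of replicates each passing it, limit read from the data, passing the limit was not always enough; inconclusive = only one of those two conditions holds; inactive = neither condition holds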
# GASC1 inh = inhibitors of human demethylase GASC-1 KDM4C; actives 0.15% (n = 96,000); Q9H3R0; GST-KDM4C 2-372, H3K9me3 peptide, LANCE TR-FRET; inhibition, % at 12.5 µM;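 active = mean replicate inhibition above about 25%, with at least 55% of replicates also reaching it, limit read from the data, passing the limit was not always enough; inconclusive = only one of those two conditions met; inactive = neither condition met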
#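 System: N-terminal GST-fused human GASC-1 (KDM4C) fragment, residues 2-372 / Amount: 10 nM GST-KDM4C in enzyme reaction / Also added: H3K9me3 peptide with Fe(II)/2OG / Times: 30 min demethylation and 1 h detection at room temperature / Signal: LANCE TR-FRET / Read-out basis: Fall in 671/618 emission ratio as inhibition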
# T cruzi growth-2 = blocks T. cruzi growth in NIH3T3 host cells; shares compounds with T cruzi growth-1; T. cruzi beta-gal in NIH3T3, GalScreen luminescence, 90 h; inhibition, % at 8.35 µM; actives 72% (n = 5,600); AID 651739;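 active = mean replicate inhibition above about 95% and at least 55% of replicates individually reaching it, limit read from the data; inconclusive = only one of the two criteria is met; inactive = neither criterion is met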
# T cruzi growth-3 = blocks T. cruzi growth in NIH3T3 host cells | shares compounds with T cruzi growth-1 | T. cruzi beta-gal in NIH3T3, GalScreen luminescence, 90 h | inhibition, % at 2.09 µM | actives 21% (n = 5,600) | AID 651740;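 active = mean inhibition above about 95%, with at least 55% of replicates also reaching it, limit read from the data; inconclusive = meets just one of the two conditions; inactive = meets neither condition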;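 note: plate controls were neutral control median for no effect and positive control median for full effect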
# NIH3T3 tox = cytotoxicity in mouse NIH/3T3 fibroblasts. AID 651742. NIH/3T3 viability, CellTiter-Glo ATP luminescence, 90 h. actives 14% (n = 5,600). cytotoxicity (signal decrease), % at 8.35 µM. shares compounds with T cruzi growth-1;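 active = mean signal decrease across replicates above about 35% based on untreated-well scatter, with enough replicates individually passing, limit read from the data; inconclusive = no rule stated though some were filed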;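 note: 0% = median of neutral control wells and 100% = median of positive control wells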
# 3T3 cytotox 2 = NIH/3T3 (mouse) viability loss; shares compounds with T cruzi growth-1; inhibition, % at 24.9 µM; NIH/3T3 viability, CellTiter-Glo ATP luminescence, 90 h; actives 56% (n = 5,600); AID 651744;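 active = mean loss of cell viability signal at or above a set limit, and enough replicates individually reaching it; inconclusive = meets only the mean limit or only the replicate share; inactive = meets neither condition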;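 note: 0% = median of neutral control wells and 100% = median of positive control wells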
# * marks the source's active call; other numbers are inactive results; ? = inconclusive; · = no result given; ! = not confirmed by another sample.
SMILES,IDH1 mut inh,T cruzi growth-1,GASC1 inh,T cruzi growth-2,T cruzi growth-3,NIH3T3 tox,3T3 cytotox 2
Cc1cccc(S(=O)(=O)N(C)C[C@@H]2OCc3ccccc3-c3c(n(C)c4ccccc34)C(=O)N([C@@H](C)CO)C[C@@H]2C)c1,-1,100*,-1,103*,87,-9,80*
Cc1ccc(S(=O)(=O)Nc2ccc3c(c2)C(=O)N([C@@H](C)CO)C[C@H](C)[C@H](CN(C)S(=O)(=O)c2ccc(Cl)cc2)O3)cc1,0,·,0,·,·,·,·
COc1ccc(C(=O)NCCCN2CCCC2=O)cc1[N+](=O)[O-],0,·,·,·,·,·,·
C[C@@H]1CCCCO[C@H](CN(C)C(=O)Nc2ccc(C(F)(F)F)cc2)[C@H](C)CN([C@@H](C)CO)C(=O)c2cc(NC(=O)c3ccccc3)ccc2O1,-1,86,2,·,·,·,·
C[C@@H]1CN([C@H](C)CO)S(=O)(=O)c2ccc(C#C[C@@H](C)O)cc2O[C@@H]1CN(C)Cc1ccncc1,26,75,1,·,·,·,·
CS(=O)(=O)N(CC(=O)Nc1c(F)cccc1F)c1cccc(Br)c1,1,·,·,·,·,·,·
O=C(CSc1nnc(-c2ccc(Br)cc2)o1)c1ccc([N+](=O)[O-])cc1,0,·,·,·,·,·,·
CCCCCCCCCC(O)CC(O)CC(O)CC1CC=CC(=O)O1 (centres undefined),3,·,·,·,·,·,·
COc1ccc(CN(C)C[C@@H]2OCCCC[C@@H](C)Oc3ccc(NC(=O)Nc4ccc(F)cc4)cc3C(=O)N([C@H](C)CO)C[C@@H]2C)cc1,·,47,-3,·,·,·,·
COc1cccc(S(=O)(=O)N(C)C[C@@H]2Oc3ncc(C#CC(C)C)cc3C(=O)N([C@@H](C)CO)C[C@H]2C)c1,-34,88,-1,·,·,·,·
C[C@H](CO)N1C[C@H](C)[C@@H](CN(C)Cc2cncnc2)Oc2cc(-c3ccncc3)ccc2S1(=O)=O,-1,101*,13,104*,?,23,41*
CCc1ccc(-n2c(SCC(=O)Nc3cccc(C)c3)nnc2-c2ccccc2)cc1,0,·,·,·,·,·,·
COc1ccccc1CCNC(=O)c1cc(-c2cccs2)nc2ccccc12,1,·,·,·,·,·,·
CN(C)C(=O)c1ccc(-c2ccc([C@@H]3[C@H](CO)N4CCCCN(C(=O)C5CCCC5)C[C@@H]34)cc2)cc1,·,100*,·,87,86,8,15
C/C=C/c1ccc2c(c1)O[C@H](CN(C)Cc1ccncc1)[C@@H](C)CN([C@H](C)CO)S2(=O)=O,42*,108*,1,97*,?,45*,74*
O=C(N[C@@H]1CC[C@@H](CCNS(=O)(=O)Cc2ccccc2)O[C@@H]1CO)c1ccc2c(c1)OCO2,0,6,-1,·,·,·,·
CC(=O)c1cccc(N(CC(=O)Nc2ccc(C(F)(F)F)cc2)S(C)(=O)=O)c1,0,·,·,·,·,·,·
O=C(C[C@H]1C[C@@H]2c3cc(NS(=O)(=O)c4ccc(F)cc4)ccc3O[C@@H]2[C@H](CO)O1)NCc1ccc(Oc2ccccc2)cc1,0,118*,0,97*,32,-10,79*
CCC(=O)N1CCCCN2[C@H](CO)[C@@H](c3ccc(C#Cc4ccccc4F)cc3)[C@H]2C1,·,112*,0,102*,47,34,104*
C[C@H](CO)N1C[C@H](C)[C@@H](CN(C)S(=O)(=O)c2cccc(F)c2)Oc2ncc(C#CC3CCCCC3)cc2C1=O,0,·,·,·,·,·,·
COc1ccc(CNCCCN2CCOCC2)cc1OC,0,·,·,·,·,·,·
Cc1cccc(NC(=O)CSc2nc3ncnc(N)c3[nH]2)c1,2,·,·,·,·,·,·
C[C@H](O)C#Cc1ccc2c(c1)O[C@H](CN(C)C(=O)Nc1ccccc1)[C@@H](C)CN([C@@H](C)CO)S2(=O)=O,·,70,·,·,·,·,·
C[C@@H]1CN([C@@H](C)CO)S(=O)(=O)c2ccc(C#Cc3ccccn3)cc2O[C@H]1CN(C)C,0,·,2,·,·,·,·
C[C@@H]1CN([C@@H](C)CO)C(=O)c2cc(C#CCN(C)C)cnc2O[C@H]1CN(C)Cc1ccc(C(=O)O)cc1,2,-34,6,·,·,·,·
SMILES,IDH1 mut inh,T cruzi growth-1,GASC1 inh,T cruzi growth-2,T cruzi growth-3,NIH3T3 tox,3T3 cytotox 2
Cc1cc(N(CC(=O)Nc2cccc(C(F)(F)F)c2)S(C)(=O)=O)ccc1Br,2,·,·,·,·,·,·
CSc1ccccc1NC(=O)CN(c1ccc(C)c(Cl)c1)S(C)(=O)=O,0,·,·,·,·,·,·
O=C(CN1CCOCC1)N1CC[C@@H]2[C@H]1c1cc(-c3ccccc3)ccc1N[C@@H]2CO,·,?,0,98*,14,-17,5
C/C=C/c1ccc([C@@H]2[C@@H](CO)N(c3nc(CC)cs3)[C@H]2C#N)cc1,·,81,-1,·,·,·,·
O=C(COc1ccc(Cl)cc1)Nc1ccc2nn(-c3ccc(F)cc3)nc2c1,0,·,·,·,·,·,·
COc1ccc(S(=O)(=O)N(C)CC(=O)Nc2cccc(C(F)(F)F)c2)cc1C,0,·,·,·,·,·,·
CC(=O)c1c(C)nc(-c2ccc(Cl)cc2)nc1NC(=O)Cc1ccccc1,0,·,·,·,·,·,·
Cc1cccc(S(=O)(=O)N2CCCCN3[C@H](CO)[C@H](c4ccc(-c5ccccc5)cc4)[C@H]3C2)c1,·,62,·,·,·,·,·
C[C@H](CO)N1C[C@H](C)[C@H](CN(C)C(=O)Nc2ccc(C(F)(F)F)cc2)OCCCC[C@H](C)Oc2ccc(NS(=O)(=O)c3ccccc3)cc2C1=O,·,?,0,90,103*,-10,-1
CC1OC(OC2C(O)C(OCCc3ccc(O)c(O)c3)OC(CO)C2OC(=O)/C=C/c2ccc(O)c(O)c2)C(OC2OCC(O)C(O)C2O)C(O)C1O (centres undefined),20,·,·,·,·,·,·
O=C(CN(C1CCCCC1)S(=O)(=O)c1ccc(Br)cc1)Nc1c(F)cccc1F,0,·,·,·,·,·,·
CC(C)CC#Cc1ccc2c(c1)O[C@H](CN(C)C(=O)c1cccc(F)c1)[C@@H](C)CN([C@H](C)CO)S2(=O)=O,0,120*,-2,109*,84,4,105*
CCS(=O)(=O)N1CCCCN2[C@H](CO)[C@H](c3ccc(-c4cccc(C#N)c4)cc3)[C@@H]2C1,·,91,-1,·,·,·,·
COc1ccc(-c2nc(SCC(=O)N3c4ccccc4Sc4ccccc43)n[nH]2)cc1,0,·,·,·,·,·,·
O=C(C[C@H]1CC[C@@H]2[C@H](COC[C@H](O)CN2Cc2cccc(C(F)(F)F)c2)O1)NCc1ccc(Cl)cc1,·,144*,2,103*,7,13,99*
C[C@H](CO)N1C[C@H](C)[C@@H](CN(C)C(=O)Nc2ccc(C(F)(F)F)cc2)OCCCC[C@H](C)Oc2ccc(NC(=O)Nc3cccc4ccccc34)cc2C1=O,2,101*,8,104*,94,9,18
CCCC#Cc1ccc2c(c1)O[C@@H](CN(C)C(=O)C1CCC1)[C@@H](C)CN([C@H](C)CO)S2(=O)=O,·,104*,-2,110*,57,2,34*
Cc1ccc(-c2nnc(SCC(=O)Nc3ccccc3C(C)(C)C)n2C)cc1,0,·,·,·,·,·,·
CN(C)CC(=O)N1[C@H](C#N)[C@@H](c2ccc(C#CC3CCCCC3)cc2)[C@@H]1CO,·,72,-1,·,·,·,·
N#C[C@@H]1[C@H](c2ccc(-c3cccnc3)cc2)[C@H](CO)N1C(=O)Nc1ccc(F)cc1,·,35,-1,·,·,·,·
C[C@@H]1CCCCO[C@H](CN(C)C(=O)Nc2ccccc2)[C@@H](C)CN([C@@H](C)CO)C(=O)c2cc(NS(=O)(=O)c3ccc(Cl)cc3)ccc2O1,·,54,0,·,·,·,·
